Measured values published in paper PMC8486219 (Cancer Science, 2021).

Tests used:
MDA‐MB‐231 cells = assay: Real-time cell migration assay; format: cell-based, human; conditions: 2 h pretreatment, 1 µM TH1902 or 2 µM docetaxel, monitored 12 h
Procedure, shortened: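 MDA-MB-231 cells were transfected 24 h with scrambled or SORT1 siRNA, then pretreated 2 h with or without compound. Cells (25 000/well) were seeded serum-free into xCELLigence CIM plates (8 µm pores, underside gelatin-coated 0.15%, 1 h, 37°C), with serum-free medium below. After 30 min adhesion, impedance (Cell Index) was read hourly for 12 h. Duplicate wells, two experiments; one-way ANOVA with Dunnett at 10 h.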

MDA‐MB‐231‐Luc xenograft = assay: MDA-MB-231-Luc xenograft, intraperitoneal treatment; format: in vivo, mouse; conditions: i.p. docetaxel 15 mg/kg/wk (MTD), five cycles, CD-1 nude mice, bioluminescence
Procedure, shortened: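 MDA-MB-231-Luc cells (5 × 10^6 in HBSS) were injected s.c. into the right flank of female CD-1 nude mice under isoflurane. At ~100 mm3, mice received weekly i.p. vehicle, docetaxel 15 mg/kg, or test compound 50 mg/kg for five cycles. Tumor bioluminescence was monitored and expressed relative to each mouse's day-0 post-treatment value, as mean ± SEM (six mice/group).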

MDA‐MB‐231 xenograft = assay: MDA-MB-231 xenograft, intravenous treatment; format: in vivo, mouse
[1] = Preliminary pharmacokinetics after i.v. bolus; format: in vivo, mouse; conditions: CD-1 mice, single i.v. bolus TH1902 50 mg/kg
PD‐L1‐positive TNBC = conditions: phase 1b trial of 32 patients with PD-L1-positive TNBC; cited from earlier work

Row | Compound | Effect on cell migration (in words) (MDA‐MB‐231 cells) | Start of tumor relapse (MDA‐MB‐231‐Luc xenograft) | Tumor growth at a quarter of the MTD (in words) (MDA‐MB‐231 xenograft; i.v. docetaxel 3.75 mg/kg or TH1902 8.75 mg/kg, n = 6 mice/group) | Restart of tumor growth (MDA‐MB‐231 xenograft; i.v. docetaxel 15 mg/kg/wk (MTD), three injections, n = 5 mice/group) | free docetaxel exposure, fold lower than TH1902-associated docetaxel in plasma [1] | AUC of free (released) docetaxel after TH1902 dosing ([1]; plasma, UPLC/MS) | Cmax of free (released) docetaxel after TH1902 dosing ([1]; plasma, UPLC/MS) | response rate (PD‐L1‐positive TNBC)
1 | CC(=O)O[C@@]12CO[C@@H]1C[C@H](O)[C@@]1(C)C(=O)[C@H](O)C3=C(C)[C@@H](OC(=O)[C@H](O)[C@@H](NC(=O)OC(C)(C)C)c4ccccc4)C[C@@](O)([C@@H](OC(=O)c4ccccc4)[C@H]21)C3(C)C [docetaxel] | inhibit cell migration | 46 days | unaffected | 50 days | approximately 37 fold | 15.5 µM·h | 7 µM | 
2 | Pembrolizumab: monoclonal anti‐PD‐1 antibody |  |  |  |  |  |  |  | 18.5%
